Measured values: article PMC9890357 (Food Science of Animal Resources, 2023)
No end group written: not given here.

How the values were obtained:
ACE = conditions: peptides with C-terminal Tyr residues; ref Chen et al., 2009; Erdmann et al., 2006; Ko et al., 2012; Liu et al., 2021; Yu et al., 2019; cited from earlier work
[1] = biological target: ACE (angiotensin I-converting enzyme) (Homo sapiens, UniProt P12821); assay: ACE inhibition activity; format: biochemical
Method in brief: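 Commercial ACE kit-WST run according to the manufacturer's protocol. The test compound was a peptide purified from an alcalase hydrolysate of velvet antler (<5 kDa ultrafiltration fraction, then Sephadex G-25, then reverse-phase HPLC) and lyophilized. Results are reported as mean±SD. Groups were compared by one-way ANOVA with Duncan's multiple range test, with significance at p<0.05.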

[2] = synthetic ACE inhibitor drugs; ref Lee and Hur, 2017; cited from earlier work

ACE (angiotensin I-converting enzyme), sequence (P12821 30-1306, species assumed): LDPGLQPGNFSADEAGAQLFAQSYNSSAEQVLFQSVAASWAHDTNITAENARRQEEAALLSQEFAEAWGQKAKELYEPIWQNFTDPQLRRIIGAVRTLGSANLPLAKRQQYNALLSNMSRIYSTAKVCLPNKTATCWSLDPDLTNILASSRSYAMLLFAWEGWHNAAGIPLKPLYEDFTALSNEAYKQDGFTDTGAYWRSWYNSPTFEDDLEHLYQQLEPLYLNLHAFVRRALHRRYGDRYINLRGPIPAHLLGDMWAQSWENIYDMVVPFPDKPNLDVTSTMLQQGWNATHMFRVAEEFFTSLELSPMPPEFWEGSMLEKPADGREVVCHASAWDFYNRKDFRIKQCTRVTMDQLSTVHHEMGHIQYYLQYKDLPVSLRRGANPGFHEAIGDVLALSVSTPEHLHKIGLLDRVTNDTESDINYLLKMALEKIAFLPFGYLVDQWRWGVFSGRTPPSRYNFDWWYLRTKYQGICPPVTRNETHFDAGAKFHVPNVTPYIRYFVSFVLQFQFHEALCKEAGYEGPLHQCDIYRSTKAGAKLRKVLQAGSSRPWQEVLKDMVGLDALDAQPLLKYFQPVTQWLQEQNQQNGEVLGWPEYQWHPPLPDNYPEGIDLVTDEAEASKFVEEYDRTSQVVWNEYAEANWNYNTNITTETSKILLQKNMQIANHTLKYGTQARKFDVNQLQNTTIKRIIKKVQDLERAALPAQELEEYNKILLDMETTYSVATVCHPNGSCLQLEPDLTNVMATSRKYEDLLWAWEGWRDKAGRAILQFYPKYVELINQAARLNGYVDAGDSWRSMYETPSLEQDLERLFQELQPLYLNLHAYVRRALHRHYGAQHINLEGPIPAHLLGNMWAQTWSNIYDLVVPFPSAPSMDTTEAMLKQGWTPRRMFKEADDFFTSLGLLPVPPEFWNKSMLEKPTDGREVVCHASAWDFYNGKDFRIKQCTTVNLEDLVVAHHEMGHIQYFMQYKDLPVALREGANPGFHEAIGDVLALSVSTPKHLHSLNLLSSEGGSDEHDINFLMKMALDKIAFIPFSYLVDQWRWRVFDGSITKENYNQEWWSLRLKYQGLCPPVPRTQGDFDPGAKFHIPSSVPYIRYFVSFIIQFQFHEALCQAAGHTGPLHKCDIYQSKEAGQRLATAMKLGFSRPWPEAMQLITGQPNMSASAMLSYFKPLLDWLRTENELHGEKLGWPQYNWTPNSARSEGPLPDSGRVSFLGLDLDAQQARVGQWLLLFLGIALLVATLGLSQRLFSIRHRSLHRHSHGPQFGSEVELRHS

Molecule | ACE inhibitory activity (in words) (ACE) | side effects [2] | other results
Arg-Val-Tyr | potent ACE inhibitory activities |  | 
Val-Tyr | potent ACE inhibitory activities |  | 
Met-Tyr | potent ACE inhibitory activities |  | 
DNRYY [DNRYY, Asp-Asn-Arg-Tyr-Tyr] |  |  | IC50 [1]: 3.72 µM; inhibition at 1.75 µM ([1]; read-out: ACE inhibition): 23.6%; inhibition at 3.5 µM ([1]; read-out: ACE inhibition): 48.1%; inhibition at 7 µM ([1]; read-out: ACE inhibition): 69.8%; inhibition at 14 µM ([1]; read-out: ACE inhibition): 89.5%
C[C@H](CS)C(=O)N1CCC[C@H]1C(=O)O [captopril] |  | headaches, insomnia, fatigue, and increased blood potassium levels | 
CCOC(=O)[C@H](CCc1ccccc1)N[C@@H](C)C(=O)N1CCC[C@H]1C(=O)O [enalapril] |  | headaches, insomnia, fatigue, and increased blood potassium levels | 
Ile-Tyr | potent ACE inhibitory activities |  | 
CCOC(=O)[C@H](CCc1ccccc1)N[C@H]1CCc2ccccc2N(CC(=O)O)C1=O [benazepril] |  | headaches, insomnia, fatigue, and increased blood potassium levels | 
